Tests used:
Assay type in all cases: cell-based
[1] = test system: MDA-MB-231 breast cancer cells; experiment: MTT antiproliferative assay, MDA-MB-231; conditions: Homo sapiens, MDA-MB-231, 24 h, read-out: Antiproliferative activity (IC50) MDA-MB-231
Summary of the method: (§1)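 Cells were seeded at 2×10^3 per well and left to adhere for 24 h. Test compound was then added at 0–100 µM final, and cells were incubated for 24 h at 37 °C. MTT was added for 4 h, […]. Absorbance was read at 540 nm and growth compared with untreated cells. IC50 was taken from a dose-response curve.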

[2] = test system: MCF-7 breast cancer cells; experiment: MTT antiproliferative assay, MCF-7; conditions: Homo sapiens, MCF7, 24 h, read-out: Antiproliferative activity (IC50) MCF-7
Summary of the method: (§2)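 Cells seeded at 2×10^3 per well and left 24 h to adhere, then exposed to test compound (0–100 µM, final) for 24 h at 37 °C. MTT added for 4 h, a second MTT addition followed by overnight incubation, and absorbance read at 540 nm. Growth compared with untreated cells; IC50 derived from dose-response curves.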

[3] = MTT cytotoxicity towards normal breast cells; conditions: human, MCF-10A normal breast cells
[4] = test system: normal MCF-10A breast cells; experiment: MTT cytotoxicity towards normal breast cells; conditions: SI: IC50(MCF-10A)/IC50(MCF-7) or IC50(MCF-10A)/IC50(MDA-MB-231)
[5] = test system: MDA-MB-231/ADR breast cancer cells; experiment: MTT antiproliferative assay, MDA-MB-231/ADR; conditions: Homo sapiens, MDA-MB-231, 24 h, read-out: Antiproliferative activity (IC50) MDA-MB-231/ADR
Summary of the method: as §1

[6] = test system: MCF-7, MDA-MB-231, MCF-7/ADR and MDA-MB-231/ADR breast cancer cell lines; experiment: MTT antiproliferative assay, the four breast cancer cell lines taken together; conditions: Homo sapiens, read-out: IC50 range over the four breast cancer cell lines
Summary of the method: as §2

Row | Structure (SMILES) | IC50 [1] | IC50 [2] | IC50 at 24 h [3] | Selectivity index (SI) [4] | IC50 [5] | IC50 [6]
1 | COc1cccc2c1C(=O)c1c(O)c3c(c(O)c1C2=O)C[C@@](O)(C(=O)CO)C[C@@H]3O[C@H]1C[C@H](N)[C@H](O)[C@H](C)O1 [ADR, Adriamycin, reference compound] | 3.38 µM | 18.9 µM | 68.8 µM | 3.64 | > 100 µM | 
2 | C[C@@H]1CC[C@H]2[C@@H](C)C(=O)O[C@@H]3O[C@@]4(C)CC[C@@H]1[C@]32OO4 [ART, Artemisinin, reference compound] | > 100 µM | > 100 µM | > 100 µM |  | > 100 µM | > 100 µM
3 | C[C@H]1[C@@H](O)O[C@@H]2O[C@@]3(C)CC[C@H]4[C@H](C)CC[C@@H]1[C@@]24OO3 [DHA, Dihydroartemisinin, reference compound] | 48.8 µM | 28.3 µM | > 100 µM | >3.53 | 82.8 µM | 14.8 to 82.8 µM
4 | C[C@@H]1CC[C@H]2[C@@H](C)C(OC(=O)CCCN3C(=O)C(=O)c4ccccc43)O[C@@H]3O[C@@]4(C)CC[C@@H]1[C@]32OO4 (stereo partly drawn) [Hybrid 4a, (3R,5aS,6R,8aS,9R,12R,12aR)-3,6,9-trimethyldecahydro-12H-3,12-epoxy[1,2]dioxepino[4,3-i]isochromen-10-yl 4-(2,3-dioxoindolin-1-yl)butanoate] | 14.9 µM | 13.6 µM | > 100 µM | >7.33 | 49.6 µM | 
5 | C[C@@H]1CC[C@H]2[C@@H](C)C(OC(=O)CCCN3C(=O)C(=O)c4cc(F)ccc43)O[C@@H]3O[C@@]4(C)CC[C@@H]1[C@]32OO4 (stereo partly drawn) [Hybrid 4b, (3R,5aS,6R,8aS,9R,12R,12aR)-3,6,9-trimethyldecahydro-12H-3,12-epoxy[1,2]dioxepino[4,3-i]isochromen-10-yl 4-(5-fluoro-2,3-dioxoindolin-1-yl)butanoate] | 50 µM | 13.1 µM | > 100 µM | >7.62 | > 100 µM | 
6 | Cc1ccc2c(c1)C(=O)C(=O)N2CCCC(=O)OC1O[C@@H]2O[C@@]3(C)CC[C@H]4[C@H](C)CC[C@@H]([C@H]1C)[C@@]24OO3 (stereo partly drawn) [Hybrid 4c, (3R,5aS,6R,8aS,9R,12R,12aR)-3,6,9-trimethyldecahydro-12H-3,12-epoxy[1,2]dioxepino[4,3-i]isochromen-10-yl 4-(5-methyl-2,3-dioxoindolin-1-yl)butanoate] | 32.9 µM | > 100 µM |  |  | > 100 µM | 
7 | COc1ccc2c(c1)C(=O)C(=O)N2CCCC(=O)OC1O[C@@H]2O[C@@]3(C)CC[C@H]4[C@H](C)CC[C@@H]([C@H]1C)[C@@]24OO3 (stereo partly drawn) [Hybrid 4d, (3R,5aS,6R,8aS,9R,12R,12aR)-3,6,9-trimethyldecahydro-12H-3,12-epoxy[1,2]dioxepino[4,3-i]isochromen-10-yl 4-(5-methoxy-2,3-dioxoindolin-1-yl)butanoate] | 15.1 µM | 18.1 µM | > 100 µM | >5.52 | 20.1 µM | 
8 | CON=C1C(=O)N(CCCC(=O)OC2O[C@@H]3O[C@@]4(C)CC[C@H]5[C@H](C)CC[C@@H]([C@H]2C)[C@@]35OO4)c2ccccc21 (stereo partly drawn) [Hybrid 5a, (3R,5aS,6R,8aS,9R,12R,12aR)-3,6,9-trimethyldecahydro-12H-3,12-epoxy[1,2]dioxepino[4,3-i]isochromen-10-yl 4-(3-(methoxyimino)-2-oxoindolin-1-yl)butanoate] | > 100 µM | 19.1 µM | > 100 µM | >5.23 | 52.2 µM | 
9 | CCON=C1C(=O)N(CCCC(=O)OC2O[C@@H]3O[C@@]4(C)CC[C@H]5[C@H](C)CC[C@@H]([C@H]2C)[C@@]35OO4)c2ccccc21 (stereo partly drawn) [Hybrid 5b, (3R,5aS,6R,8aS,9R,12R,12aR)-3,6,9-trimethyldecahydro-12H-3,12-epoxy[1,2]dioxepino[4,3-i]isochromen-10-yl 4-(3-(ethoxyimino)-2-oxoindolin-1-yl)butanoate] | 15.1 µM | 1.27 µM | > 100 µM | >78.74 | 26.8 µM | 
10 | C[C@@H]1CC[C@H]2[C@@H](C)C(OC(=O)CCCN3C(=O)C(=NOCc4ccccc4)c4ccccc43)O[C@@H]3O[C@@]4(C)CC[C@@H]1[C@]32OO4 (stereo partly drawn) [Hybrid 5c, (3R,5aS,6R,8aS,9R,12R,12aR)-3,6,9-trimethyldecahydro-12H-3,12-epoxy[1,2]dioxepino[4,3-i]isochromen-10-yl 4-(3-((benzyloxy)imino)-2-oxoindolin-1-yl)butanoate] | 2.39 µM | > 100 µM | > 100 µM |  | 3.95 µM | 
11 | CON=C1C(=O)N(CCCC(=O)OC2O[C@@H]3O[C@@]4(C)CC[C@H]5[C@H](C)CC[C@@H]([C@H]2C)[C@@]35OO4)c2ccc(F)cc21 (stereo partly drawn) [Hybrid 5d, (3R,5aS,6R,8aS,9R,12R,12aR)-3,6,9-trimethyldecahydro-12H-3,12-epoxy[1,2]dioxepino[4,3-i]isochromen-10-yl 4-(3-(methoxyimino)-5-fluoro-2-oxoindolin-1-yl)butanoate] | > 100 µM | 6.07 µM | > 100 µM |  | > 100 µM | 
12 | CCON=C1C(=O)N(CCCC(=O)OC2O[C@@H]3O[C@@]4(C)CC[C@H]5[C@H](C)CC[C@@H]([C@H]2C)[C@@]35OO4)c2ccc(F)cc21 (stereo partly drawn) [Hybrid 5e, (3R,5aS,6R,8aS,9R,12R,12aR)-3,6,9-trimethyldecahydro-12H-3,12-epoxy[1,2]dioxepino[4,3-i]isochromen-10-yl 4-(3-(ethoxyimino)-5-fluoro-2-oxoindolin-1-yl)butanoate] | 8.12 µM | 15.9 µM | > 100 µM | >6.29 | > 100 µM | 
13 | C[C@@H]1CC[C@H]2[C@@H](C)C(OC(=O)CCCN3C(=O)C(=NOCc4ccccc4)c4cc(F)ccc43)O[C@@H]3O[C@@]4(C)CC[C@@H]1[C@]32OO4 (stereo partly drawn) [Hybrid 5f, (3R,5aS,6R,8aS,9R,12R,12aR)-3,6,9-trimethyldecahydro-12H-3,12-epoxy[1,2]dioxepino[4,3-i]isochromen-10-yl 4-(3-((benzyloxy)imino)-5-fluoro-2-oxoindolin-1-yl)butanoate] | > 100 µM | 18.3 µM | > 100 µM | >5.46 | > 100 µM | 
14 | CCON=C1C(=O)N(CCCC(=O)OC2O[C@@H]3O[C@@]4(C)CC[C@H]5[C@H](C)CC[C@@H]([C@H]2C)[C@@]35OO4)c2ccc(C)cc21 (stereo partly drawn) [Hybrid 5g, (3R,5aS,6R,8aS,9R,12R,12aR)-3,6,9-trimethyldecahydro-12H-3,12-epoxy[1,2]dioxepino[4,3-i]isochromen-10-yl 4-(3-(ethoxyimino)-5-methyl-2-oxoindolin-1-yl)butanoate] | > 100 µM | > 100 µM |  |  | > 100 µM | 
15 | Cc1ccc2c(c1)C(=NOCc1ccccc1)C(=O)N2CCCC(=O)OC1O[C@@H]2O[C@@]3(C)CC[C@H]4[C@H](C)CC[C@@H]([C@H]1C)[C@@]24OO3 (stereo partly drawn) [Hybrid 5h, (3R,5aS,6R,8aS,9R,12R,12aR)-3,6,9-trimethyldecahydro-12H-3,12-epoxy[1,2]dioxepino[4,3-i]isochromen-10-yl 4-(3-((benzyloxy)imino)-5-methyl-2-oxoindolin-1-yl)butanoate] | > 100 µM | > 100 µM |  |  | > 100 µM | 
16 | CON=C1C(=O)N(CCCC(=O)OC2O[C@@H]3O[C@@]4(C)CC[C@H]5[C@H](C)CC[C@@H]([C@H]2C)[C@@]35OO4)c2ccc(OC)cc21 (stereo partly drawn) [Hybrid 5i, (3R,5aS,6R,8aS,9R,12R,12aR)-3,6,9-trimethyldecahydro-12H-3,12-epoxy[1,2]dioxepino[4,3-i]isochromen-10-yl 4-(5-methoxy-3-(methoxyimino)-2-oxoindolin-1-yl)butanoate] | > 100 µM | > 100 µM |  |  | > 100 µM | 
17 | CCON=C1C(=O)N(CCCC(=O)OC2O[C@@H]3O[C@@]4(C)CC[C@H]5[C@H](C)CC[C@@H]([C@H]2C)[C@@]35OO4)c2ccc(OC)cc21 (stereo partly drawn) [Hybrid 5j, (3R,5aS,6R,8aS,9R,12R,12aR)-3,6,9-trimethyldecahydro-12H-3,12-epoxy[1,2]dioxepino[4,3-i]isochromen-10-yl 4-(3-(ethoxyimino)-5-methoxy-2-oxoindolin-1-yl)butanoate] | > 100 µM | > 100 µM |  |  | > 100 µM | 
18 | COc1ccc2c(c1)C(=NOCc1ccccc1)C(=O)N2CCCC(=O)OC1O[C@@H]2O[C@@]3(C)CC[C@H]4[C@H](C)CC[C@@H]([C@H]1C)[C@@]24OO3 (stereo partly drawn) [Hybrid 5k, (3R,5aS,6R,8aS,9R,12R,12aR)-3,6,9-trimethyldecahydro-12H-3,12-epoxy[1,2]dioxepino[4,3-i]isochromen-10-yl 4-(3-((benzyloxy)imino)-5-methoxy-2-oxoindolin-1-yl)butanoate] | > 100 µM | > 100 µM |  |  | > 100 µM | 

Source: article PMC9926453 (Medicinal Chemistry Research, 2023)
